Data taken from ChEMBL document CHEMBL4007402 (J Med Chem, 2017).

How the values were obtained:
T-24 = assay: Growth inhibition of human T24 cells after 72 hrs by CellTiter-Glo or CCK-8 assay; format: functional; settings: T-24, 72 h
[1] = Growth inhibition of CHL cells after 72 hrs by CellTiter-Glo or CCK-8 assay; format: cell-based, Cricetulus griseus; settings: chinese hamster
[2] = molecular target: Epidermal growth factor receptor (Homo sapiens) (UniProt P00533); assay: Inhibition of recombinant TEL-fused EGFR (unknown origin) expressed in mouse BAF3 cells assessed as growth inhibition after 72 hrs by CellTiter-Glo or CCK-8 assay; format: cell-based
Epidermal growth factor receptor (Homo sapiens), sequence (P00533 whole entry, the tested form may be a part): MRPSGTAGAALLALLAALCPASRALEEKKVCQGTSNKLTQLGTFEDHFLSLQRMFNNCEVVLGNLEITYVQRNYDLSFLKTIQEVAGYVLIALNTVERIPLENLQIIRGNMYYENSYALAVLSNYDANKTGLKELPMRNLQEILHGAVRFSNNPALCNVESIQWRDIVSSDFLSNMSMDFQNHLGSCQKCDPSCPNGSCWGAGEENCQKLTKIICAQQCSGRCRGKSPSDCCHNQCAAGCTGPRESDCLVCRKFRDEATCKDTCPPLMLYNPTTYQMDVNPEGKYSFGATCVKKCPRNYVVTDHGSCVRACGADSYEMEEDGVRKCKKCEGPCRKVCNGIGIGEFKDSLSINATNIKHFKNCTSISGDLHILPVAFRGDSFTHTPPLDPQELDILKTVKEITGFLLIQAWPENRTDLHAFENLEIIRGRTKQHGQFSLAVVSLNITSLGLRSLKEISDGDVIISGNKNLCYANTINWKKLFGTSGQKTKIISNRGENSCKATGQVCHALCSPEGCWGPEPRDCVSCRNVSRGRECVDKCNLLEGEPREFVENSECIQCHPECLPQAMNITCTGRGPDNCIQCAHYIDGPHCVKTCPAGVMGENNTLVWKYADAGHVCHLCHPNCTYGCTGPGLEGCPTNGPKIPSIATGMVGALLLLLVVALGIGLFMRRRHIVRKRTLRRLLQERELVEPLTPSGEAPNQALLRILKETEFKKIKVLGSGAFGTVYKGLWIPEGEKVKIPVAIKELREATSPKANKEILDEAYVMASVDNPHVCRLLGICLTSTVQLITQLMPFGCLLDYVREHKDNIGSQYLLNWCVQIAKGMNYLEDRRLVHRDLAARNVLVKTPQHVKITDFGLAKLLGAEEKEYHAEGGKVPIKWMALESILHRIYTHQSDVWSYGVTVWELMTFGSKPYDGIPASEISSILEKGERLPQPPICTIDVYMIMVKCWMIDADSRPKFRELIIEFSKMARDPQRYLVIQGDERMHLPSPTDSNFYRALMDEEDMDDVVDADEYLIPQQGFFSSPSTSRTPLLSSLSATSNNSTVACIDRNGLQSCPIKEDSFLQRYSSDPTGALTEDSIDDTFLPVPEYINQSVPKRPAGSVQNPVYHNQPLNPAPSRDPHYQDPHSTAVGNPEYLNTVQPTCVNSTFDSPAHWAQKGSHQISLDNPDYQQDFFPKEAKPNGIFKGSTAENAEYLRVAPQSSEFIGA
Outline: (§1)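 Isogenic murine BaF3 cells transformed with TEL-fused kinases, whose proliferation depends on the fused kinase, were used. Parental BaF3 cells served as the general selectivity counter-screen. The anti-proliferative read-out was reported as GI50.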

[3] = Cmax in Sprague-Dawley rat at 1 mg/kg, iv up to 8 hrs; format: ADME, organism-based; set-up: dose 1 mg/kg, route intravenous; settings: in vivo
Outline: (§2)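 Sprague Dawley rats given a single i.v. dose of 1 mg/kg or an oral dose of 10 mg/kg. Plasma AUC(0-t), AUC(0-∞), MRT(0-t), T1/2, Tmax and Cmax were derived and reported as mean±SD.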

[4] = molecular target: T1, Tyrosine-protein kinase JAK3 (Homo sapiens) (UniProt P52333); assay: Inhibition of recombinant TEL-fused JAK3 (unknown origin) expressed in mouse BAF3 cells assessed as growth inhibition after 72 hrs by CellTiter-Glo or CCK-8 assay; format: cell-based; outline: as §1
T1 sequence (whole entry): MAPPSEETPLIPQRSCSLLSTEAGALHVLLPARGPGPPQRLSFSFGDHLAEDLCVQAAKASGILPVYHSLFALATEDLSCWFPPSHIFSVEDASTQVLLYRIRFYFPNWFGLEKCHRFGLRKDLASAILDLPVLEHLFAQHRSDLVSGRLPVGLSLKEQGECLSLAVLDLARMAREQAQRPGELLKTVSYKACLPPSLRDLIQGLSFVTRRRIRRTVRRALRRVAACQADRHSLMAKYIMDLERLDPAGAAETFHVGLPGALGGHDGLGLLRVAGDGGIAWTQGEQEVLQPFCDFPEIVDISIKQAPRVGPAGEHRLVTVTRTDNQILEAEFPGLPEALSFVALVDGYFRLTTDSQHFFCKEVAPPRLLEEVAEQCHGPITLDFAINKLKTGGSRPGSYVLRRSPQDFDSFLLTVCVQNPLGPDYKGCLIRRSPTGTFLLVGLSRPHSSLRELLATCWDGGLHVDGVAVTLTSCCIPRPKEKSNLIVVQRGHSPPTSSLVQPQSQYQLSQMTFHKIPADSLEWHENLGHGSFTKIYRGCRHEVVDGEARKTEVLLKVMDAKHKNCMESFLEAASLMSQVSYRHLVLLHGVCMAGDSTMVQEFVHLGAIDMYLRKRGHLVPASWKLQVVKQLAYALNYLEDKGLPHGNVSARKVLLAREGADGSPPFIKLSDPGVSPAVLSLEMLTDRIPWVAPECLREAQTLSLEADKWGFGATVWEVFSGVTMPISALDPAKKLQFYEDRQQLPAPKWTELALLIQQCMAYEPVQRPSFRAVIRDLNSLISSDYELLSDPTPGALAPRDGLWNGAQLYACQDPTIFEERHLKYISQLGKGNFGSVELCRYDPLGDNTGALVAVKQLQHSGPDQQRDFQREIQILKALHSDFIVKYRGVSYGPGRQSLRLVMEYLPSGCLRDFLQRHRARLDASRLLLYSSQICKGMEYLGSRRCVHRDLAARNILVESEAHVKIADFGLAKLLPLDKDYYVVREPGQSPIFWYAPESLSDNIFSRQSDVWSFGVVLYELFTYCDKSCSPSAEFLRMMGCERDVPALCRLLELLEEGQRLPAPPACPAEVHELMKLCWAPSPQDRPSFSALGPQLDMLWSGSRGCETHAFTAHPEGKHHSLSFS

[5] = molecular target: Tyrosine-protein kinase ABL1 (Homo sapiens) (UniProt P00519); assay: Binding affinity to human phosphorylated ABL1 (229 to 512 amino acid residues) expressed in mammalian expression system assessed as percent control number at 1 uM by KINOMEscan assay
Tyrosine-protein kinase ABL1 (Homo sapiens), sequence (P00519 whole entry, the tested form may be a part): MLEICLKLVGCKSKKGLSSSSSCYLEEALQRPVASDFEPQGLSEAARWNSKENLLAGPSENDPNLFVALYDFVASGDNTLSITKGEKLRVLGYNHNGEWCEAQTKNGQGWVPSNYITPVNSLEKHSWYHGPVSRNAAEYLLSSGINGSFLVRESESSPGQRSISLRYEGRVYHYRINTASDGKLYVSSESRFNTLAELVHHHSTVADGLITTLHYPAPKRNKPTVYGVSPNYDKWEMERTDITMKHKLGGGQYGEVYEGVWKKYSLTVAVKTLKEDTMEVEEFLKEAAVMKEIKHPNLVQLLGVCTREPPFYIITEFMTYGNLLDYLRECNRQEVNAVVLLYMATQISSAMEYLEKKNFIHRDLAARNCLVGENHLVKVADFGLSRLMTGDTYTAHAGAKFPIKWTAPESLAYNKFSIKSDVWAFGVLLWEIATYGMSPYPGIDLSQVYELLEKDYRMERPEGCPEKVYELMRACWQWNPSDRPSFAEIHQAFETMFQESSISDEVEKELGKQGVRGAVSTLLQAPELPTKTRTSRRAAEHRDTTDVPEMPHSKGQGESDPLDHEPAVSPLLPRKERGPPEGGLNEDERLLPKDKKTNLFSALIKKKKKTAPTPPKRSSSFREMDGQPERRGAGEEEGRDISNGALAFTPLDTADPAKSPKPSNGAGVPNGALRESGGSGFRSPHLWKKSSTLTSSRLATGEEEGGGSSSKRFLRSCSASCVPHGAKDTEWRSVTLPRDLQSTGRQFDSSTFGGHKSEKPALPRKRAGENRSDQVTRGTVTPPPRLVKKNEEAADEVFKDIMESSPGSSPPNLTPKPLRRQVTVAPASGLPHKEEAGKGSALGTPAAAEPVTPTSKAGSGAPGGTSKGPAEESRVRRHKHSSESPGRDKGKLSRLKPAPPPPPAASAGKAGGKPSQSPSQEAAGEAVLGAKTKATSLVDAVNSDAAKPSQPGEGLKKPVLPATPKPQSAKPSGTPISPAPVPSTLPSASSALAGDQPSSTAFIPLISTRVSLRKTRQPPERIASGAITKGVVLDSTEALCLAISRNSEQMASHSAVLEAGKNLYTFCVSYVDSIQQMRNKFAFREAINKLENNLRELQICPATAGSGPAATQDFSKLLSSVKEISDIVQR
Outline: (§3)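 KINOMEscan competition binding panel of 468 kinases, with the compound tested at 1 µM. Binding is expressed as percent of control relative to DMSO.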

ACHN = assay: Growth inhibition of human ACHN cells after 72 hrs by CellTiter-Glo or CCK-8 assay; format: functional
[6] = molecular target: Platelet-derived growth factor receptor beta (Homo sapiens) (UniProt P09619); assay: Inhibition of recombinant TEL-fused PDGFR-beta (unknown origin) expressed in mouse BAF3 cells assessed as growth inhibition after 72 hrs by CellTiter-Glo or CCK-8 assay; format: cell-based; outline: as §1
Platelet-derived growth factor receptor beta (Homo sapiens), sequence (P09619 whole entry, the tested form may be a part): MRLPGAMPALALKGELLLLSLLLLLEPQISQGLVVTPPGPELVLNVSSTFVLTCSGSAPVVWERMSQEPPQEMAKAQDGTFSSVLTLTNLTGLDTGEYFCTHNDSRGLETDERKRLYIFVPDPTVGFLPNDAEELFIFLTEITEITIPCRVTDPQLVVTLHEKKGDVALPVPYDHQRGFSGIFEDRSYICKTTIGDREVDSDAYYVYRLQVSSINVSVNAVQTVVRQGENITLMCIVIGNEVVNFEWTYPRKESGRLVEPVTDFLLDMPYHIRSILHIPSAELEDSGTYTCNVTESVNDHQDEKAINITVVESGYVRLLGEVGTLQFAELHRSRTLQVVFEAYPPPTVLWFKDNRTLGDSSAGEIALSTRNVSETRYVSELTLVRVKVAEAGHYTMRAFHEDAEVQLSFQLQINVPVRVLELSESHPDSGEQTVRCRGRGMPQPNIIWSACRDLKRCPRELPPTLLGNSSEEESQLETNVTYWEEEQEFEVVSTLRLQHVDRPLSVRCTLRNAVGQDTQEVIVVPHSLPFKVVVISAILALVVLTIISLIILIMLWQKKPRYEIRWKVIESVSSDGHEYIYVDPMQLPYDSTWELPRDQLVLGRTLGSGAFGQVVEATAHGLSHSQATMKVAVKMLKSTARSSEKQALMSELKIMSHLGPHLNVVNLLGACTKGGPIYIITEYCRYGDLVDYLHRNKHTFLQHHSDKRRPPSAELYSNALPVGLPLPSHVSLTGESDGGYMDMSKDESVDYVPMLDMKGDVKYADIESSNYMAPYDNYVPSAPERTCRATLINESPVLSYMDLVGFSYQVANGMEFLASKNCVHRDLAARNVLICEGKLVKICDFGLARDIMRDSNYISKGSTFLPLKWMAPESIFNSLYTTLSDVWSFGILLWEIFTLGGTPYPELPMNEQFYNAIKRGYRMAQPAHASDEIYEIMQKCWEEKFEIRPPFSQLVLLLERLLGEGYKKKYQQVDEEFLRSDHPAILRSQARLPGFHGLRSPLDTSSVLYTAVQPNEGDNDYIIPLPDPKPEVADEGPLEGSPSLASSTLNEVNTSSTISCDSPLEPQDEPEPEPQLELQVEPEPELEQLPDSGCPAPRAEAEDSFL

[7] = Half-life in Sprague-Dawley rat at 1 mg/kg, iv; format: ADME, organism-based; settings: in vivo; outline: as §2
[8] = Half-life in Sprague-Dawley rat at 10 mg/kg, po; format: ADME, organism-based; settings: in vivo; outline: as §2
DU-145 = assay: Growth inhibition of human DU145 cells after 72 hrs by CellTiter-Glo or CCK-8 assay; format: functional; settings: DU-145, 72 h
A498 = assay: Growth inhibition of human A498 cells after 72 hrs by CellTiter-Glo or CCK-8 assay; format: functional; settings: A498, 72 h
[9] = Growth inhibition of mouse BAF3 cells after 72 hrs by CellTiter-Glo or CCK-8 assay; format: cell-based; outline: as §1
[10] = Mean residence time (0 to t) in Sprague-Dawley rat at 10 mg/kg, po; format: ADME, organism-based; settings: in vivo; outline: as §2
[11] = AUC (0 to t) in Sprague-Dawley rat at 1 mg/kg, iv up to 8 hrs; format: ADME, organism-based; set-up: time < 8 hr, dose 1 mg/kg, route intravenous; settings: in vivo; outline: as §2
[12] = molecular target: Tyrosine-protein kinase ABL1 (Homo sapiens) (UniProt P00519); assay: Inhibition of recombinant TEL-fused ABL (unknown origin) expressed in mouse BAF3 cells assessed as growth inhibition after 72 hrs by CellTiter-Glo or CCK-8 assay; format: cell-based; outline: as §1
[13] = Cmax in Sprague-Dawley rat at 10 mg/kg, po up to 24 hrs; format: ADME, organism-based; set-up: dose 10 mg/kg, route oral; settings: in vivo; outline: as §2
[14] = Growth inhibition of CHO cells after 72 hrs by CellTiter-Glo or CCK-8 assay; format: cell-based, Cricetulus griseus; settings: chinese hamster
[15] = AUC (0 to infinity) in Sprague-Dawley rat at 10 mg/kg, po up to 24 hrs; format: ADME, organism-based; set-up: dose 10 mg/kg, time infinity, route oral; settings: in vivo; outline: as §2
[16] = molecular target: Mitogen-activated protein kinase 14 (Homo sapiens, UniProt Q16539); assay: Binding affinity to full length human p38alpha (1 to 360 amino acid residues) expressed in bacterial expression system assessed as percent control number at 1 uM by KINOMEscan assay; outline: as §3
Mitogen-activated protein kinase 14, sequence (Q16539 whole entry, the tested form may be a part): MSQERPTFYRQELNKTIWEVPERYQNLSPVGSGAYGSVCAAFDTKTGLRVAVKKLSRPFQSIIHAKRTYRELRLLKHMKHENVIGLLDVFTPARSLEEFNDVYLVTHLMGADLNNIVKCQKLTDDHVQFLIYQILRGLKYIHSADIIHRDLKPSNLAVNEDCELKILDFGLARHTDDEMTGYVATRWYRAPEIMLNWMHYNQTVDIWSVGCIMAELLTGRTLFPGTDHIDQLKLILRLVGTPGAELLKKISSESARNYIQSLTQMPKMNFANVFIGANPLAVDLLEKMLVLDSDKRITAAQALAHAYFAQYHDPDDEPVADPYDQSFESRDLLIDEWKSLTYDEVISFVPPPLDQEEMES

[17] = Mean residence time (0 to t) in Sprague-Dawley rat at 1 mg/kg, iv; format: ADME, organism-based; settings: in vivo; outline: as §2
CWR22R = assay: Growth inhibition of human 22Rv1 cells after 72 hrs by CellTiter-Glo or CCK-8 assay; format: functional; settings: 22Rv1, 72 h
[18] = AUC (0 to infinity) in Sprague-Dawley rat at 1 mg/kg, iv up to 8 hrs; format: ADME, organism-based; set-up: dose 1 mg/kg, route intravenous, time infinity; settings: in vivo; outline: as §2
[19] = molecular target: Tyrosine-protein kinase ABL1 (Homo sapiens) (UniProt P00519); assay: Inhibition of human nonphosphorylated ABL1 (229 to 512 amino acid residues) expressed in mammalian expression system assessed as remaining activity at 1 uM by KINOMEscan assay relative to control; outline: as §3
[20] = Growth inhibition of human bladder cancer cells after 72 hrs by CellTiter-Glo or CCK-8 assay; format: functional; settings: Bladder cancer cell

`C=CC(=O)Nc1cc(Nc2ncc(C(=O)Nc3cc(NC(=O)c4cc(OC)c(OC)c(OC)c4)ccc3C)c(NC)n2)ccc1C` gave a GI50 (T-24) of 8.98 µM, a GI50 at 72 h [1] of over 10 µM and a GI50 [2] of over 10 µM. It also gave a Cmax [3] of 13600 ng/mL, a GI50 [4] of over 10 µM and an Activity [5] of 6.5%. For the same compound, the GI50 (ACHN) was 4.93 µM, the GI50 [6] was 0.91 µM and the half-life [7] was 0.8 h. For the same compound, the half-life [8] was 6.11 h, the GI50 (DU-145) was 7.89 µM and the GI50 (A498) was over 10 µM. The GI50 at 72 h [9] was over 10 µM, the MRT last [10] was 2.76 h and the AUC(0-t) at 8 h [11] was 1390 ng·h/mL. For the same compound, the GI50 [12] was 2.56 µM, the Cmax [13] was 5.58 ng/mL and the GI50 at 72 h [14] was over 10 µM. For the same compound, the AUC(0-inf) [15] was 27.6 ng·h/mL, the Activity [16] was 0% and the MRT last [17] was 0.224 h. The GI50 (CWR22R) was 3.45 µM, the AUC(0-inf) [18] was 1390 ng·h/mL and the Activity [19] was 0.7%. The GI50 [20] was 8.87 µM.
